Measurements as given in the EternaBench riboswitch data.

System: MS2 coat protein
Assay: apparent Kd, MS2 coat protein; higher = weaker binding; RNA-MaP array; FMN 200 µM where present
In short: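 Stalled E. coli RNA polymerase produced the designs on Illumina sequencing-chip clusters. SNAP-549-labelled MS2 coat protein was added from 0.7 or 1.5 nM, doubling to 3 µM, without and then with constant ligand, in 100 mM Tris-HCl pH 7.5, 80 mM KCl, 4 mM MgCl2, BSA, DTT, yeast tRNA and Tween-20. The apparent Kd is the median of filtered per-cluster fits of green signal normalised to red-channel RNA signal and control-cluster median Fmax.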

[1] = designed as: ON switch for flavin mononucleotide, no ligand
[2] = ligand present: flavin mononucleotide, designed as: ON switch for flavin mononucleotide
[3] = designed as: OFF switch for flavin mononucleotide, no ligand
[4] = ligand present: flavin mononucleotide, designed as: OFF switch for flavin mononucleotide

Sequence	apparent Kd [1] [nM]	apparent Kd [2] [nM]	apparent Kd [3] [nM]	apparent Kd [4] [nM]
GCAGCACUGUAGUACAUGAGGAUCACCCAUGUCGAUUGUUAUGAGGAUAUGCAUCGUAUGAAGAUGCAGAAGGCAUUGUGCUGC	5.22	5.04	–	–
UCGUAUAAGGGCAUUACACAUGAGGAUCACCCAUGUACGUUAGAGGAUAUGCAUUUCAGUUGAACGUAGAAGGCUAGAGAAGGG	–	–	117	103
CACUCGUGUCUAGGAUAUGAGUGACAAGCGCGAGAUUUUCUCGCUGCUAGCUCAGAAGGAGACAUGAGGAUCACCCAUGUAAGG	–	–	144	25.4
AUGCGUCGAGAGGAUAUUUGCGAGGUGACCAGCAAAGAAGGUUCGACAUGAGGAUCACCCAUGUCCAGCAUUUG	–	–	34.2	72.8
CAUUAAUUGAUUAUUGAAUAUUUACAGGAUAUGUUACAUGAGGAUCACCCAUGUAAAUAUGGGUUACAGAAGGGUAUUUAUAGA	–	–	36.2	32.5
UGUAGUUACGUAGGAUAUCCACGGGCACCCGUAGGAGAAGGACGCUGGACAUGAGGAUCACCCAUGUAUAGAUGGGUGCCUUUC	–	–	125	206
UUACUAUAACAGAAGGGUAGAUAAUAUAUAAAUGCAGGAUAUGUUACAUGAGGAUCACCCAUGUUUCACCCACAUGAGGAUCAC	–	–	27.9	55.4
UAAUAAUUAUGAGGAUAUAUACAACAUGAGGAUCACCCAUGUACCCAUGUAGUAGAAGGCAUAUUUUUAGUUAAUAAUAUAACU	82.2	33	–	–
AUUAUACAUGAGGAUCACCCAUGUAAUUAAUUAAUUAAGAUCAAGGAUAUCAGCUCGAUUAGAGCUGAGAAGGUGAUCACAUGU	402	292	–	–
ACAUACUUUCGAGGAUAUCGGUGAUAAAUUUUACGAGAAGGCGAUAAAAGAUAUAAUCUUAUAGACAUGAGGAUCACCCAUGUA	30.5	27.3	–	–
UUCCUCGUUGUGAGGAUAUCGUCCUAUUUUUGUUACGAGAAGGCACAUGAGGAUCACCCAUGUUACUUGAUGUU	–	–	19.9	71
ACCCUGUCAGGAUAUCCUGCUGUGCGGCCUCUGUAUUCAAGGGAGAAGGGACAUGAGGAUCACCCAUGUAUGAG	–	–	40.6	47.5
CGCUCAAGAGAGAAGGAUAGAAUCAGAAGGCGUAACAUGAGGAUCACCCAUGUAAAGUAGUGUAACGAGGAUAUGAAAUGAGCG	–	–	11.8	13.1
CAUAUCCAAGGAUAUACGAUGGCUCCUUCCAUCGUGUGACCACAUGAGGAUCACCCAUGUAGAAGGUGGAUAUU	–	–	23.2	24
GCGUACAUAUCAGGAUAUCAUAUUAUUGUUUUACUCAGUGUAUACAUGAGGAUCACCCAUGUUCUUGAGAAGGGAUUACUACGC	–	–	15.2	14.7
CUCCAGCAAGGAUAUACAUGAGGAUCACCCAUGUAAAGACAAGAGUUGGGAGACGCAUGUAGAAGGUGCACAUC	–	–	38.2	69
AGGCGUGCUGAGGAUAUACUACCGGUUGCGAUAGUAGAAGGUAGCACAUGAGGAUCACCCAUGUGGUCAGAUGC	–	–	24	64.6
UGCAUGUAAGGAUAUGCACUGCGCGAGCCUGGCUCGCAAAGGCAGAAGGUACAUGAGGAUCACCCAUGUGAGAA	–	–	91.5	99.7
UUGUUAUAUGUAGGAUAUGCGUGUUAUUAUUAUGCAGAAGGACAUGAGGAUCACCCAUGUGUAUUAUUAUUAUAUAUUAUAUAU	–	–	20.3	18.1
AGCAGACGAGGAUAUAAAUUUGAUAACAUGAGGAUCACCCAUGUGAUCGAUAGAUCAAAUUUAGAAGGCGUCUGCU	–	–	647	940
UUAGCAUACCGAGGAUAUUCAUAUAAUAAAUAAACAUGAGGAUCACCCAUGUGGCGAAAGCCUAGGGAGAAGGCGGAAUGCUAA	220	21.9	–	–

Sequence	apparent Kd [1] [nM]	apparent Kd [2] [nM]	apparent Kd [3] [nM]	apparent Kd [4] [nM]
UUUUAUUGCAAGGAUAUGCAAAUUAUUAUUAAUGCAGAAGGUGCUACAUGAGGAUCACCCAUGUUUCUGGGUUU	–	–	98.2	308
CUCAUGUGAGGAUAUGUACAGAAAAAAAUGGGUGAAACUGUACAGAAGGCACAUGAGGAUCACCCAUGUGCCUU	–	–	24.3	12.2
GACUGAUUACAGAAGGUGUAAGACAUGAGGAUCACCCAUGUGAUAUAGGGUAUAUUUGAAUAUAACAAGGAUAUGUAUAAAUCA	102	60.4	–	–
GGAUAGGACAGAGGAUAUACGUGCUAGAGAUACUAGCACAAUUUCCUCACAUGAGGAUCACCCAUGUAGAAGGCUGUCCUAUCG	–	–	6.08	26.3
AGCAUGGUAGGAUAUACGGAGCAUUAGGGUUUGUUGUGUGGACAUGAGGAUCACCCAUGUAGAAGGGCCGUGCA	–	–	47	64.2
CUGGGCGGAGGAUAUGCGGGUUGGGCAUAAGUUCGGCUGGGACAUGAGGAUCACCCAUGUAGAAGGUUGUUCGG	–	–	40.3	40
UCACGGGAUUGAGGAUAUAUUUAAAUUUUUACAAUAGAAGGCAAAUUUUUAGUUUUUUCACUUUACAUGAGGAUCACCCAUGUU	–	–	28.8	24.5
AGUACCAUGUAGAAGGGAUAUCUGAUUCAGAUAUCAGGAUAUACAUGAGGAUCACCCAUGUAAAUGUACUGCACGAGAGUGCAA	–	–	14.7	50.2
GUUGUAUGAGGAUAUACAUGAGGAUCACCCAUGUGUGUUGUGAACGAUGUACGUUUAUGUAGAAGGCGUGCGGC	–	–	17.8	21.5
GUAGGAAUCACAGGAUAUGCAUGCGCCGCUUCGUUCUACAUGAGGAUCACCCAUGUGUGGUCCGUGUAGAAGGGUGUUUGCUAC	33.9	11.6	–	–
GGGUACAUCGGAGGAUAUCAUGUAAAUACAUGAGGAUCACCCAUGUAGAUGGAGACAUCGGAGAUUGAGAAGGCCGAUGUACCG	7.69	5.84	–	–
UUAAUUCUGAUUCUUGAAAUACAUGAGGAUCACCCAUGUUCACAGGAUAUUGAUUAUGGUAGUAACAAGAAGGGUGUAUCAUAU	–	–	66	113
UAUUCAUUCAGAGGAUAUUGUUUAUCUCUAUUUCAAGAAGGCUGAUUUUACUACUUACUUAUGAAACAUGAGGAUCACCCAUGU	25.6	17.5	–	–
AUGAAAGUAACGCAGGAUAUCCAGGAUACAACAUGAGGAUCACCCAUGUACAUACGAACGUAUAAGGAGAAGGGUGGAUGAUCUUC	173	342	–	–
GAAAUUACAUGAGGAUCACCCAUGUAGGAUAUCGCUAUUGUAAUCAUGUUACAUGAUUACAAUAGCGAGAAGGACGUGAGAAAG	–	–	22.9	25.6
GCAUCGCAUGUCAGGAUAUGCUGUACCUUGGUACAGCAGAAGGGACAUGAGGAUCACCCAUGUGCCUACGAUGC	–	–	29.2	169
CCUGAGUCAGGAUAUUGUACCAGCCUGAAGCCAGGCUGACCCAAGAAGGGACAUGAGGAUCACCCAUGUGAAAA	–	–	27	25.6
GCCUUAUCUGUCAGGAUAUACAAUAUUUUUUUUUUGUAGAAGGGACAUGAGGAUCACCCAUGUACAUUACAUUG	–	–	31.3	71.8
ACAUGAGACUAAGGAUAUGAUGUACCUAUAUGUGACAUGAGGAUCACCCAUGUGGUAAGUAUGACUCAGAAGGUAGAGAUAUGU	222	77.3	–	–
CGUUAAUAUCGAGGAUAUGUCUAGACACAUGAGGAUCACCCAUGUAUGUGUAUAGAAGGCGAUAUUAACAGCAUGUUACAUCCC	46.6	18.8	–	–
UUAAAUCAUGUAGGAUAUGCAUGGCGAAGCUACGCAGAAGGACAUGAGGAUCACCCAUGUUAUAGCGUCCGAAUAAGGAUGCAA	–	–	90.7	199
